Assay outcomes from PubChem.
Shown are actives, neighbours in structure and some others; about 1.8% of the full set was active somewhere.
NOD2 RIPK2 PPI – NOD2-RIPK2 binding disruptors in cells, primary screen, fluorescence, CHO cells, BLA complementation; Receptor-interacting serine/threonine-protein kinase 2 (Homo sapiens), O43353; CCF4 ratio; inhibition, % at 4.98 µM; actives 0.38% (n = 360,000); in the data active means inhibition above about 21%;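 further: 0% = vehicle only and 100% = reference blocker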
Target sequence (O43353 whole entry, looked up): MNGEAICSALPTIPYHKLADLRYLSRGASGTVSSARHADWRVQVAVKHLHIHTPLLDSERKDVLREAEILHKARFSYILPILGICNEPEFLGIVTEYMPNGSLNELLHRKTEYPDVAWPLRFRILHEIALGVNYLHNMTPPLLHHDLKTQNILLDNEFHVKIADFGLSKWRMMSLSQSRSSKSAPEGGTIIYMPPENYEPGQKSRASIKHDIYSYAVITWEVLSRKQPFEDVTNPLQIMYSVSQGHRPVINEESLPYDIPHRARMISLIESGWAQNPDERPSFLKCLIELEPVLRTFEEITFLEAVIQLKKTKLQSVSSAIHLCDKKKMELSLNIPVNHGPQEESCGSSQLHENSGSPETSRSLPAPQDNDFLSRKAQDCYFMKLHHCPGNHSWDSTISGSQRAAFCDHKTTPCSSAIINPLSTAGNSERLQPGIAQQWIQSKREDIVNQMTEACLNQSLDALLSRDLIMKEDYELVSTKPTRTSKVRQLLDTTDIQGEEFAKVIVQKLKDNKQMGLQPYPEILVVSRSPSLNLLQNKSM
TLR4-MyD88 BLA – inhibitors of TLR4-MyD88 association in cells, primary screen, cell-based, HeLa CL3-4, BLA complementation, FRET ratio; Toll-like receptor 4 (Homo sapiens) + Myeloid differentiation primary response protein …; actives 0.18% (n = 200,000); HeLa CL3-4 TLR4/MyD88 BLA complementation; inhibition, % at 8.4 µM; AID 861, 2007; in the data active means inhibition above about 25%;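 further: 0% = vehicle and 100% = reference inhibitor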
MC4R barr agon – MC4R agonists recruiting beta-arrestin, primary screen, cell-based, luminescence, agonist arm of biased-ligand search; actives 0.98% (n = 360,000); U2OS MC4R beta-arrestin complementation; percent of melanotan II response, DMSO zero; activation, % at 8.9 µM; Melanocortin receptor 4 (Homo sapiens), P32245; AID 540308, 2011;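 active means activation above a per-plate cutoff, the mean activation of sample wells on that plate plus 3 SD, cut at about 8% in these data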
MC4R antag cAMP – MC4R antagonists of cAMP signaling, primary screen, cell-based, TR-FRET, antagonist arm of biased-ligand search. MC4R-expressing cells, MTII-stimulated cAMP, LANCE TR-FRET. inhibition, % at 6.5 µM. actives 0.48% (n = 360,000). Melanocortin receptor 4 (Homo sapiens), P32245;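 active means inhibition above its plate's cutoff, the mean of tested wells on that plate plus 3 SD, cut at about 29% in these data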;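 further: 0% = Melanotan II alone and 100% = Melanotan II plus saturating MCL0020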
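Material – human MC4R-expressing U2OS cells · Repeats – no replicates · Detection – TR-FRET with Eu-cAMP and labeled anti-cAMP, 671 nm · Times – compound 30 min, challenge 1 h, detection 1 h · Compound – single nominal compound dose of 6.5 µM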
TLR9-MyD88 inh – inhibitors of TLR9-MyD88 association in cells, primary screen, cell-based, CHO, BLA complementation, fluorescence; Toll-like receptor 9 (Homo sapiens) + Myeloid differentiation primary response protein …; CCF4 FRET ratio; inhibition, % at 4.98 µM; actives 0.21% (n = 340,000); AID 504734, 2011;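 active means inhibition above the mean over all tested compounds plus 3 SD, cut at about 21% in these data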;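 further: 0% = DMSO only wells and 100% = clavulanate BLA inhibitor control wells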
MC4R barr ag – MC4R beta-arrestin agonists, retest, confirmation, cell-based, luminescence, U2OS | shares compounds with MC4R barr agon | U2OS MC4R beta-arrestin recruitment; scaled DMSO 0%, Melanotan II 100% | activation, % at 8.9 µM | actives 31% (n = 2,400) | AID 602192, 2012;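 active means mean activation across replicates above the hit cutoff set in the earlier primary screen, cut at about 8% in these data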
MOR-DOR barr ag – agonists of MOR-DOR heterodimerization, counter-screen for MC4R biased agonist project, cell-based, luminescence | shares compounds with MC4R barr agon | AID 602194, 2012 | actives 5.8% (n = 2,400) | activation, % at 9.2 µM | U2OS PathHunter beta-arrestin, beta-gal luminescence; percent of deltorphin B response, DMSO zero;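 active means mean activation across replicates exceeds the hit threshold derived in the earlier primary screen, cut at about 18% in these data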;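 further: 100% = deltorphin B at 0.9 µM final and 0% = DMSO alone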
Numbers without * were called inactive; . = not tested or not shown.

SMILES	NOD2 RIPK2 PPI	TLR4-MyD88 BLA	MC4R barr agon	MC4R antag cAMP	TLR9-MyD88 inh	MC4R barr ag	MOR-DOR barr ag
CC(=O)NC(=S)Nc1ccc(NC(=O)COc2ccc(Cl)cc2Cl)cc1	-1	1	31*	0	8	4	8
Cc1ccc(-c2nn(-c3ccccc3)cc2/C=C/C(=O)Nc2nccs2)cc1	-8	-9	19*	-5	9	8	4
COc1ccc(CNC(=O)C(C)N2C(=O)NC(c3ccccc3)(c3ccccc3)C2=O)cc1 (centres undefined)	-7	.	-2	10	7	.	.
COc1cc2c(cc1OC)CN(CC(=O)Nc1ccc(Cl)c(S(=O)(=O)N(C)C)c1)CC2	2	9	-1	4	2	.	.
S=C1Nc2ccccc2Sc2ccc(Cl)cc21	10	-16	23*	-9	-13	10*	7
CC(=O)Nc1cc(-c2cccc(F)c2)cn2c(-c3ccc(F)c(Cl)c3)cnc12	1	.	16*	5	.	19*	3
Cc1ccc(-c2nc3ccccc3s2)cc1NC(=S)NC(=O)c1ccccc1	-9	0	2	7	-1	.	.
CCN(C(=O)c1ccc(NC(C)=O)cc1)c1ccccc1C	-4	6	0	9	-7	.	.
Cc1ccnn1CCC(=O)O	1	.	0	11	-5	.	.
O=C(COc1ccc(-c2ccccc2)cc1)N/N=C/c1cc(O)ccc1Br	9	-10	37*	0	-7	13*	5
CN(C)S(=O)(=O)Oc1ccsc1C(=O)Nc1ccc(Cl)c(Cl)c1	6	2	0	17	-7	.	.
COc1ccc(C(=O)Nc2ccc(OCc3ccccc3)cc2)cc1[N+](=O)[O-]	-6	9	30*	0	-8	10*	7
C=CCN1C(=O)c2ccc(C(=O)N(C)CC(=O)Nc3cccc(F)c3)cc2C1=O	1	.	-2	0	1	.	.
Cc1c(NC(=S)N/C(=N/S(=O)(=O)c2ccc(Cl)cc2)c2ccccc2)c(=O)n(-c2ccccc2)n1C	-7	.	-3	7	-4	.	.
O=C(Nc1cc2c3c(c1)CC(=O)N3CCC2)c1ccccc1Br	3	.	1	4	4	.	.
CC(C)(C)NC(=O)CCN(/N=C/c1ccccc1F)C1=NS(=O)(=O)c2ccccc21	-5	.	0	15	-3	.	.
COc1ccc(C2=NOC(Cn3nc(-c4ccccc4)cc3C(=O)NCc3cccs3)C2)cc1 (centres undefined)	0	.	1	10	-2	.	.
c1ccc(-c2csc3ncnc(NCc4ccccn4)c23)cc1	5	.	11*	-14	-5	4	3
COc1ccc2c(c1)CCc1c(C(=O)NCc3ccc(F)cc3)noc1-2	-12	5	7	12	6	.	.
CCOc1ccc(Cn2c3ccc(OC)cc3c3nc4ccccc4nc32)cc1OC	-3	8	28*	7	-4	26*	4
NC1=NC(=O)/C(=C/c2c(OS(=O)(=O)c3ccc(Cl)cc3)ccc3ccccc23)S1	-1	0	9.6*	7	0	2	5
O=C(c1cc2cc(Br)ccc2s1)N1CCOCC1	-3	11	-1	-1	-3	.	.
O=C(Nc1cccc(C(=O)O)c1)Nc1ccc2c(c1)OCO2	-8	.	-2	-2	1	.	.
COCCN(Cc1cc2cc(C)ccc2n2nnnc12)C(=S)Nc1cccc(C)c1	-1	7	-1	5	0	.	.
